Data on 33 compounds can be found in ChEMBL document CHEMBL2424632, “Substituted 2-hydroxy-N-(arylalkyl)benzamides induce apoptosis in cancer cell lines” (Eur J Med Chem, 2013).

Molecules are shown by their SMILES. Active and inactive are the calls of the source. The calls are words filed in the database; no cut-off is given here.

For the first experiment, the system named is HCT-116. Nature of the experiment: Cytotoxicity against human HCT116 cells after 72 hrs by calcein-AM assay. It counts as functional, cell-based. Particulars: HCT-116, 72 h.
Regarding `CC(C)(C)[C@H](NC(=O)c1cc(Cl)ccc1O)C(=O)Nc1cccc(C(F)(F)F)c1`, the IC50 (in general, the concentration that gives 50% inhibition) was 5.4 µM.
Same read-out and setting: to `O=C(N[C@@H](CC1CCCCC1)C(=O)Nc1ccc(Br)cc1)c1cc(Cl)ccc1O` belongs 2 µM.
On to `O=C(N[C@@H](CC1CCCCC1)C(=O)Nc1cccc(C(F)(F)F)c1)c1cc(Cl)ccc1O`, for which the IC50 is 1.5 µM.
Still for that read-out and setting: to `CC(C)[C@H](NC(=O)c1cc(Cl)ccc1O)C(=O)Nc1ccc(C(F)(F)F)cc1` belongs 5.9 µM.

The subject of another experiment is HOS. Nature of the experiment: Cytotoxicity against human HOS cells after 72 hrs by calcein-AM assay. The experiment is classed as functional, cell-based.
Conditions: not given
For `CC(C)(C)[C@H](NC(=O)c1cc(Cl)ccc1O)C(=O)Nc1cccc(C(F)(F)F)c1`, the IC50 is 7.8 µM.
On to `O=C(N[C@@H](CC1CCCCC1)C(=O)Nc1ccc(Br)cc1)c1cc(Cl)ccc1O`, for which the IC50 is 3.3 µM.
The same measure, in the same setting: the same measure for `O=C(N[C@@H](CC1CCCCC1)C(=O)Nc1cccc(C(F)(F)F)c1)c1cc(Cl)ccc1O`: 3.4 µM; for `CC(C)[C@H](NC(=O)c1cc(Cl)ccc1O)C(=O)Nc1ccc(C(F)(F)F)cc1`: 7 µM.

Another experiment has as its system G-361. The experiment in a line: Cytotoxicity against human G361 cells after 72 hrs by calcein-AM assay. The experiment is classed as functional, cell-based. Particulars: G-361, 72 h.
`CC(C)(C)[C@H](NC(=O)c1cc(Cl)ccc1O)C(=O)Nc1cccc(C(F)(F)F)c1`: the half-maximal inhibitory concentration (IC50) is 8.3 µM.
On the same count and under the same terms, the same measure for `O=C(N[C@@H](CC1CCCCC1)C(=O)Nc1ccc(Br)cc1)c1cc(Cl)ccc1O`: 1.3 µM; for `O=C(N[C@@H](CC1CCCCC1)C(=O)Nc1cccc(C(F)(F)F)c1)c1cc(Cl)ccc1O`: 1.3 µM.
On the same count and under the same terms, to `CC(C)[C@H](NC(=O)c1cc(Cl)ccc1O)C(=O)Nc1ccc(C(F)(F)F)cc1` belongs 6.6 µM.

A further experiment has as its system G-361. The experiment in a line: Induction of apoptosis in human G361 cells assessed as caspase-3/7 activation at 2 uM after 24 hrs by fluorescence assay relative to control. It counts as functional.
Conditions: not given
The method in brief: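 G361 cells seeded at 20,000 per well overnight, then exposed 24 h to compound at 2 µM final. 3x caspase-3/7 buffer (HEPES pH 7.4, NaCl, KCl, MgCl2, EGTA, NP-40, CHAPS, sucrose, DTT, PMSF) with Ac-DEVD-AMC substrate added; incubated 37 °C, fluorescence read after 4 h at 346/442 nm; activity expressed relative to untreated cells.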
`CC(C)(C)[C@H](NC(=O)c1cc(Cl)ccc1O)C(=O)Nc1cccc(C(F)(F)F)c1`: the outcome was Active.
As for `O=C(N[C@@H](CC1CCCCC1)C(=O)Nc1ccc(Br)cc1)c1cc(Cl)ccc1O`, the “fold change (FC)” value is recorded as greater than 10.
On the same count and under the same terms, to `O=C(N[C@@H](CC1CCCCC1)C(=O)Nc1cccc(C(F)(F)F)c1)c1cc(Cl)ccc1O` belongs greater than 10.
With `CC(C)[C@H](NC(=O)c1cc(Cl)ccc1O)C(=O)Nc1ccc(C(F)(F)F)cc1`, the result was Active.

For the next experiment, the system named is HeLa. Nature of the experiment: Cytotoxicity against human HeLa cells after 72 hrs by calcein-AM assay. The experiment is classed as functional, cell-based.
Conditions: not given
For `CC(C)(C)[C@H](NC(=O)c1cc(Cl)ccc1O)C(=O)Nc1cccc(C(F)(F)F)c1`, the IC50 is 6.5 µM.
Same read-out and setting: to `O=C(N[C@@H](CC1CCCCC1)C(=O)Nc1ccc(Br)cc1)c1cc(Cl)ccc1O` belongs 1.3 µM; to `O=C(N[C@@H](CC1CCCCC1)C(=O)Nc1cccc(C(F)(F)F)c1)c1cc(Cl)ccc1O`, 1.3 µM.
In the case of `CC(C)[C@H](NC(=O)c1cc(Cl)ccc1O)C(=O)Nc1ccc(C(F)(F)F)cc1`, the IC50 is 5.4 µM.

Another experiment relates to K562. Nature of the experiment: Cytotoxicity against human K562 cells after 72 hrs by calcein-AM assay. It counts as functional, cell-based. Particulars: K562, 72 h.
In the case of `CC(C)[C@H](NC(=O)c1cc(Cl)ccc1O)C(=O)Nc1ccc(Cl)c(Cl)c1`, the IC50 was greater than 10 µM.
On the same count and under the same terms, to `C[C@H](NC(=O)c1cc(Cl)ccc1O)C(=O)Nc1cccc(Cl)c1` belongs greater than 10 µM; to `O=C(N[C@@H](Cc1ccccc1)C(=O)Nc1ccc(Cl)cc1)c1cc(Cl)ccc1O`, greater than 10 µM.
Same read-out and setting: to `CC(C)[C@H](NC(=O)c1ccc(Cl)cc1O)C(=O)Nc1ccc(Br)cc1` belongs greater than 10 µM; to `CC(C)[C@@H](NC(=O)c1cc(Cl)ccc1O)C(=O)Nc1cccc(Cl)c1`, greater than 10 µM.
Same read-out and setting: to `CC(C)[C@H](NC(=O)c1cc(Cl)ccc1O)C(=O)Nc1ccccc1` belongs greater than 10 µM.
Take `CC(C)[C@H](NC(=O)c1ccc(Cl)cc1O)C(=O)Nc1ccc(Cl)c(Cl)c1`: the half-inhibitory concentration (IC50) was greater than 10 µM.
Still for that read-out and setting: the same measure for `O=C(CNC(=O)c1cc(Cl)ccc1O)Nc1cccc(Cl)c1`: greater than 10 µM; for `O=C(N[C@H](Cc1ccccc1)C(=O)Nc1cccc(Cl)c1)c1cc(Cl)ccc1O`: greater than 20 µM; for `CC(C)(C)[C@H](NC(=O)c1cc(Cl)ccc1O)C(=O)Nc1cccc(C(F)(F)F)c1`: 5.9 µM.
On the same count and under the same terms, the same measure for `COc1ccc(NC(=O)[C@@H](NC(=O)c2cc(Cl)ccc2O)C(C)C)cc1`: greater than 10 µM; for `C[C@H](NC(=O)c1ccc(Cl)cc1O)C(=O)Nc1ccc(C(F)(F)F)cc1`: greater than 12.5 µM.
Same read-out and setting: the same measure for `O=C(N[C@@H](CC1CCCCC1)C(=O)Nc1ccc(Br)cc1)c1cc(Cl)ccc1O`: 3 µM; for `O=C(N[C@@H](CC1CCCCC1)C(=O)Nc1cccc(C(F)(F)F)c1)c1cc(Cl)ccc1O`: 3.4 µM.
As for `CC(C)[C@H](NC(=O)c1cc(Cl)ccc1O)C(=O)Nc1cccc(Cl)c1`, the concentration for half-maximal inhibition (IC50) is greater than 10 µM.
Still for that read-out and setting: the same measure for `O=C(CNC(=O)c1cc(Cl)ccc1O)Nc1ccc(Cl)c(Cl)c1`: greater than 20 µM.
Same read-out and setting: the same measure for `C[C@H](NC(=O)c1ccc(Cl)cc1O)C(=O)Nc1ccc(Cl)cc1`: greater than 10 µM.
On the same count and under the same terms, to `CC(C)[C@H](NC(=O)c1ccc(Cl)cc1O)C(=O)Nc1ccc(Cl)cc1` belongs greater than 10 µM; to `C[C@@H](NC(=O)c1ccc(Cl)cc1O)C(=O)Nc1ccc(Cl)cc1`, greater than 10 µM.
As to `CC(C)[C@H](NC(=O)c1cc(Cl)ccc1O)C(=O)Nc1ccc(Cl)cc1`, the IC50 is greater than 20 µM.
Still for that read-out and setting: the same measure for `C[C@H](NC(=O)c1cc(Cl)ccc1O)C(=O)Nc1ccc(C(F)(F)F)cc1`: greater than 12.5 µM.
The same measure, in the same setting: the same measure for `O=C(N[C@@H](Cc1ccccc1)C(=O)Nc1ccc(Cl)cc1)c1ccc(Cl)cc1O`: greater than 10 µM; for `C[C@@H](NC(=O)c1cc(Cl)ccc1O)C(=O)Nc1ccc(Cl)cc1`: greater than 20 µM; for `C[C@H](NC(=O)c1ccc(Cl)cc1O)C(=O)Nc1ccc(Cl)c(Cl)c1`: greater than 12.5 µM.
Still for that read-out and setting: to `CC(C)[C@H](NC(=O)c1cc(Cl)ccc1O)C(=O)Nc1ccc(C(F)(F)F)cc1` belongs 4.5 µM; to `O=C(N[C@@H](Cc1ccccc1)C(=O)Nc1ccc(Cl)c(Cl)c1)c1cc(Cl)ccc1O`, greater than 10 µM.
In the case of `Cc1ccc(NC(=O)c2ccc(CN3CCN(C)CC3)cc2)cc1Nc1nccc(-c2cccnc2)n1` [IMATINIB], the IC50 was 0.5 µM.
Still for that read-out and setting: to `O=C(N[C@@H](Cc1ccccc1)C(=O)Nc1cccc(Cl)c1)c1cc(Cl)ccc1O` belongs greater than 10 µM; to `O=C(N[C@H](Cc1ccccc1)C(=O)Nc1ccc(Cl)cc1)c1ccc(Cl)cc1O`, greater than 10 µM; to `O=C(N[C@@H](Cc1ccccc1)C(=O)Nc1ccc(Cl)c(Cl)c1)c1ccc(Cl)cc1O`, greater than 10 µM.
Still for that read-out and setting: the same measure for `Cc1ccc(NC(=O)[C@H](C)NC(=O)c2cc(Cl)ccc2O)cc1`: greater than 10 µM.
Turning to `O=C(N[C@H](Cc1ccccc1)C(=O)Nc1ccc(Cl)c(Cl)c1)c1cc(Cl)ccc1O`, the 50% inhibitory concentration (IC50) is greater than 10 µM.

Another experiment deals with MCF7. Nature of the experiment: Cytotoxicity against human MCF7 cells after 72 hrs by calcein-AM assay. Particulars: MCF7, 72 h. The experiment is classed as functional, cell-based.
In the case of `CC(C)[C@H](NC(=O)c1cc(Cl)ccc1O)C(=O)Nc1ccc(Cl)c(Cl)c1`, the IC50 is greater than 10 µM.
On the same count and under the same terms, the same measure for `C[C@H](NC(=O)c1cc(Cl)ccc1O)C(=O)Nc1cccc(Cl)c1`: greater than 10 µM; for `O=C(N[C@@H](Cc1ccccc1)C(=O)Nc1ccc(Cl)cc1)c1cc(Cl)ccc1O`: 7.9 µM; for `CC(C)[C@H](NC(=O)c1ccc(Cl)cc1O)C(=O)Nc1ccc(Br)cc1`: greater than 10 µM.
`CC(C)[C@@H](NC(=O)c1cc(Cl)ccc1O)C(=O)Nc1cccc(Cl)c1`: the concentration for half-maximal inhibition (IC50) was greater than 10 µM.
Same read-out and setting: the same measure for `CC(C)[C@H](NC(=O)c1cc(Cl)ccc1O)C(=O)Nc1ccccc1`: greater than 10 µM; for `CC(C)[C@H](NC(=O)c1ccc(Cl)cc1O)C(=O)Nc1ccc(Cl)c(Cl)c1`: greater than 10 µM; for `O=C(CNC(=O)c1cc(Cl)ccc1O)Nc1cccc(Cl)c1`: greater than 10 µM.
On the same count and under the same terms, to `O=C(N[C@H](Cc1ccccc1)C(=O)Nc1cccc(Cl)c1)c1cc(Cl)ccc1O` belongs 18.4 µM; to `CC(C)(C)[C@H](NC(=O)c1cc(Cl)ccc1O)C(=O)Nc1cccc(C(F)(F)F)c1`, 8.8 µM; to `CC[C@H](CO)Nc1nc(NCc2ccccc2)c2ncn(C(C)C)c2n1` [SELICICLIB], 12.3 µM.
Still for that read-out and setting: to `COc1ccc(NC(=O)[C@@H](NC(=O)c2cc(Cl)ccc2O)C(C)C)cc1` belongs greater than 10 µM.
As to `C[C@H](NC(=O)c1ccc(Cl)cc1O)C(=O)Nc1ccc(C(F)(F)F)cc1`, the IC50 is greater than 12.5 µM.
As to `O=C(N[C@@H](CC1CCCCC1)C(=O)Nc1ccc(Br)cc1)c1cc(Cl)ccc1O`, the IC50 was 1.9 µM.
Still for that read-out and setting: the same measure for `O=C(N[C@@H](CC1CCCCC1)C(=O)Nc1cccc(C(F)(F)F)c1)c1cc(Cl)ccc1O`: 2.3 µM; for `CC(C)[C@H](NC(=O)c1cc(Cl)ccc1O)C(=O)Nc1cccc(Cl)c1`: greater than 10 µM; for `O=C(CNC(=O)c1cc(Cl)ccc1O)Nc1ccc(Cl)c(Cl)c1`: greater than 20 µM.
With `C[C@H](NC(=O)c1ccc(Cl)cc1O)C(=O)Nc1ccc(Cl)cc1`, the concentration for half-maximal inhibition (IC50) is greater than 10 µM.
Still for that read-out and setting: to `CC(C)[C@H](NC(=O)c1ccc(Cl)cc1O)C(=O)Nc1ccc(Cl)cc1` belongs greater than 10 µM.
On the same count and under the same terms, to `C[C@@H](NC(=O)c1ccc(Cl)cc1O)C(=O)Nc1ccc(Cl)cc1` belongs greater than 10 µM.
For `CC(C)[C@H](NC(=O)c1cc(Cl)ccc1O)C(=O)Nc1ccc(Cl)cc1`, the IC50 is greater than 10 µM.
On the same count and under the same terms, to `C[C@H](NC(=O)c1cc(Cl)ccc1O)C(=O)Nc1ccc(C(F)(F)F)cc1` belongs greater than 12.5 µM.
Still for that read-out and setting: to `O=C(N[C@@H](Cc1ccccc1)C(=O)Nc1ccc(Cl)cc1)c1ccc(Cl)cc1O` belongs 9.1 µM; to `C[C@@H](NC(=O)c1cc(Cl)ccc1O)C(=O)Nc1ccc(Cl)cc1`, greater than 20 µM.
On the same count and under the same terms, the same measure for `C[C@H](NC(=O)c1ccc(Cl)cc1O)C(=O)Nc1ccc(Cl)c(Cl)c1`: greater than 12.5 µM.
As to `CC(C)[C@H](NC(=O)c1cc(Cl)ccc1O)C(=O)Nc1ccc(C(F)(F)F)cc1`, the IC50 was 7.3 µM.
Still for that read-out and setting: the same measure for `O=C(N[C@@H](Cc1ccccc1)C(=O)Nc1ccc(Cl)c(Cl)c1)c1cc(Cl)ccc1O`: greater than 10 µM; for `Cc1ccc(NC(=O)c2ccc(CN3CCN(C)CC3)cc2)cc1Nc1nccc(-c2cccnc2)n1` [IMATINIB]: greater than 10 µM.
The same measure, in the same setting: to `O=C(N[C@@H](Cc1ccccc1)C(=O)Nc1cccc(Cl)c1)c1cc(Cl)ccc1O` belongs greater than 10 µM; to `O=C(N[C@H](Cc1ccccc1)C(=O)Nc1ccc(Cl)cc1)c1ccc(Cl)cc1O`, greater than 10 µM.
For `O=C(N[C@@H](Cc1ccccc1)C(=O)Nc1ccc(Cl)c(Cl)c1)c1ccc(Cl)cc1O`, the IC50 was 7.3 µM.
Still for that read-out and setting: to `Cc1ccc(NC(=O)[C@H](C)NC(=O)c2cc(Cl)ccc2O)cc1` belongs greater than 10 µM; to `O=C(N[C@H](Cc1ccccc1)C(=O)Nc1ccc(Cl)c(Cl)c1)c1cc(Cl)ccc1O`, greater than 10 µM.
